This is an account of results in ChEMBL document CHEMBL2010694, “Indolyl and dihydroindolyl N-glycinamides as potent and in vivo active NPY5 antagonists” (Bioorg Med Chem Lett, 2012).

Data set [1] in a line: Plasma concentration in cPP-induced feeding Sprague-Dawley rat model at 0.1 mg/kg, po after 1 hr. In kind it is ADME, organism-based. The arrangement: dose 0.1 mg/kg, route oral. A digest of the protocol:
(§1)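 Satellite animals from the cPP feeding study dosed orally at 0.1, 1 or 10 mg/kg; plasma (ng/mL) and brain (ng/g) levels measured 1 h after dosing.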

The test system of data set [2] is Liver microsomes. Briefly: Intrinsic clearance in human liver microsomes at 1 uM by LC/MS analysis. In kind it is ADME, Microsome. The gist of the method: (§2)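 Compound incubated with human or rat liver microsomes; reaction quenched with acetonitrile, centrifuged, and remaining drug in supernatant measured by LC/MS to estimate T1/2, from which intrinsic clearance was derived.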
Background: Liver microsomes are a subcellular fraction often used to study metabolism.

A short description of data set [3]: Solubility of the compound at pH 7.4. The note with it: buffer. In kind it is physicochemical.
A short description of data set [4]: Volume of distribution at steady state in Sprague-Dawley rat plasma at 2 mg/kg, po and 1 mg/kg, iv after 24 hrs wash out period by HPLC analysis. The note with it: read-out: Vdss. In kind it is ADME, organism-based. The gist of the method:
(§3)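 Male Sprague-Dawley rats (200–250 g), jugular and carotid artery cannulated; compound dissolved in 20% beta cyclodextrin, pH adjusted with methane sulfonic acid. Serial blood sampled at 12 time points over 24 h post dose by automated sampler; plasma from centrifugation analysed by HPLC; PK parameters by non-compartmental analysis of plasma concentration–time profile.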

The target in another data set is T1, Cytochrome P450 2C8 (Homo sapiens, UniProt P10632).
T1 sequence (P10632 whole entry): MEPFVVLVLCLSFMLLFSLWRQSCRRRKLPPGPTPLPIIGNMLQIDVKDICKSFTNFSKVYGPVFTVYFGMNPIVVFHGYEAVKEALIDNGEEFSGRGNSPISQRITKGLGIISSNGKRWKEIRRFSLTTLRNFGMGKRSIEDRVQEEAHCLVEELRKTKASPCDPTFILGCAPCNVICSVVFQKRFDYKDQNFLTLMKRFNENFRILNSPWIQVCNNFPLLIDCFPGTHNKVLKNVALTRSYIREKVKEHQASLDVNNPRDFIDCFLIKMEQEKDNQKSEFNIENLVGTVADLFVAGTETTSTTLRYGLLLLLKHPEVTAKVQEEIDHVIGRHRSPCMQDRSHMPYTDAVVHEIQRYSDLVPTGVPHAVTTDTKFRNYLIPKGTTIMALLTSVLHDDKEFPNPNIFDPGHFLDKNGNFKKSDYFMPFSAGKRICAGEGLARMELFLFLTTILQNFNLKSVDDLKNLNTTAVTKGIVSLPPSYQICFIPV
The data set is described as follows: Inhibition of CYP2C8. Type of data set: ADME.

The nature of data set [5]: Clearance in Sprague-Dawley rat blood at 2 mg/kg, po and 1 mg/kg, iv after 24 hrs wash out period by HPLC analysis. In kind it is ADME, organism-based. The following applies: whole blood. A digest of the protocol:
as §3

Data set [6] deals with Liver microsomes. The data set is described as follows: Intrinsic clearance in rat liver microsomes at 1 uM by LC/MS analysis. In kind it is ADME, Microsome. A digest of the protocol:
as §2

The next data set concerns Rattus norvegicus. The data set is described as follows: Antiobesity activity in po dosed cPP-induced feeding Sprague-Dawley rat model assessed as reduction in food intake measured 1 hr post cpp challenge. In kind it is functional. The gist of the method: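 Rats pretreated orally at 0.1, 1 or 10 mg/kg (vehicle 20% cyclodextrin) 1 h before intracerebroventricular infusion of Y5-selective peptide agonist cPP, 0.6 nmol in normal saline; food intake recorded, n = 7–14 per group.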

The next data set deals with Plasma. Briefly: Plasma concentration in Sprague-Dawley rat at 10 mg/kg, po by LC-MS/MS analysis. On the set-up: dose 10 mg/kg, route oral. The following applies: in vivo. Type of data set: ADME, organism-based. The gist of the method: (§4)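 Male Sprague-Dawley rats (300–350 g), femoral artery cannulated; single 10 mg/kg oral dose in an appropriate vehicle, N = 3. Blood taken predose, 1, 2 and 4 h; brains then collected and stored at -80 °C. Equal portions of plasma or homogenized brain from the three rats pooled per time point, protein precipitated, quantified by LC/MS/MS.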

The nature of data set [7]: Drug uptake in cPP-induced feeding Sprague-Dawley rat model brain at 10 mg/kg, po after 1 hr. In kind it is ADME, organism-based. On the set-up: dose 10 mg/kg, route oral. The following applies: read-out: Drug uptake. The gist of the method:
as §1

Another data set concerns the target Cytochrome P450 2C19 (Homo sapiens, UniProt P33261). Briefly: Inhibition of CYP2C19. Type of data set: ADME.
For data set [8], the target named is T2, Neuropeptide Y receptor type 5 (Homo sapiens, UniProt Q15761).
T2 sequence (Q15761 whole entry): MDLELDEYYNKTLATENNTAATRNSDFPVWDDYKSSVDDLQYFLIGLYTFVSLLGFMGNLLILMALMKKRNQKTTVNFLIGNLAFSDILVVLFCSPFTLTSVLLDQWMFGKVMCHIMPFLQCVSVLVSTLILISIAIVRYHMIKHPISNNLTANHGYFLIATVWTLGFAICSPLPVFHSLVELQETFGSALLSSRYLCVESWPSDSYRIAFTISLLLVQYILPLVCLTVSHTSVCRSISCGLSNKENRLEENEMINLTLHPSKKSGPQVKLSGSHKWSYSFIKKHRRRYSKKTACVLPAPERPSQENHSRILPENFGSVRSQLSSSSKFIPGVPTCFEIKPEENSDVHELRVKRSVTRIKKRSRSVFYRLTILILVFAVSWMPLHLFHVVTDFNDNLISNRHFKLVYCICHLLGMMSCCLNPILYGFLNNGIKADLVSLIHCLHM
The data set is described as follows: Displacement of [125I]peptide YY from human NPY5 receptor. For orientation: In a radioligand displacement assay an active substance lowers the binding of a labelled ligand.

For data set [9], the system named is MDR. The data set is described as follows: Efflux ratio of permeability from basolateral to apical side over apical to basolateral side in MDCK cells expressing MDR. In kind it is ADME, cell-based, Canis lupus familiaris. The following applies: dog, MDCK-MDR1. A digest of the protocol:
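Bidirectional permeability measured across a Pgp-overexpressing mdr-MDCK cell monolayer, apical-to-basolateral and basolateral-to-apical. Apparent permeability (Papp, 10^-6 cm/s) was determined in each direction, and the efflux ratio was taken as Papp B–A over Papp A–B.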

For the next data set, the target named is T3, Cytochrome P450 1A2 (Homo sapiens, UniProt P05177).
T3 sequence (P05177 whole entry): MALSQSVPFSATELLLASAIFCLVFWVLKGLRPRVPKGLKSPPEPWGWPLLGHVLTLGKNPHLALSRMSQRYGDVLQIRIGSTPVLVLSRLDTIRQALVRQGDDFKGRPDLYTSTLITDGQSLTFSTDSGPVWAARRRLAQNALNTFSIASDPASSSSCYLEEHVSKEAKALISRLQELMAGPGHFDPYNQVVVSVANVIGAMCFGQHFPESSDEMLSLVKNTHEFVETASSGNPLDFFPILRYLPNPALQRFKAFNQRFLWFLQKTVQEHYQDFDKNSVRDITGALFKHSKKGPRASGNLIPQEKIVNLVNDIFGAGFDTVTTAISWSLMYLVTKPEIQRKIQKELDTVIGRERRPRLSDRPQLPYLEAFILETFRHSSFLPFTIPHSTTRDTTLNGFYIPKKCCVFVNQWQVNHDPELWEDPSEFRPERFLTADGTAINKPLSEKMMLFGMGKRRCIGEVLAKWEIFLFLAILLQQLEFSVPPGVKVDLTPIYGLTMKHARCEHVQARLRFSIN
Briefly: Inhibition of CYP1A2. In kind it is ADME.

Data set [10] can be described thus: Lipophilicity, log D of the compound at pH 7.4. Type of data set: physicochemical. The note with it: buffer.
A short description of data set [11]: Plasma concentration in cPP-induced feeding Sprague-Dawley rat model at 10 mg/kg, po after 1 hr. Type of data set: ADME, organism-based. On the set-up: dose 10 mg/kg, route oral. A digest of the protocol: as §1
The subject of data set [12] is MDR. Briefly: Apparent permeability from basolateral to apical side in MDCK cells expressing MDR. Type of data set: ADME, cell-based, Canis lupus familiaris. The note with it: dog, MDCK-MDR1. A digest of the protocol:
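Bidirectional permeability (A–B and B–A) across a Pgp-overexpressing mdr-MDCK cell monolayer; efflux ratio derived from the two Papp values, given in 10^-6 cm/s.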

Data set [13] can be described thus: Plasma concentration in Sprague-Dawley rat at 10 mg/kg, po after 1 hr by LC-MS/MS analysis. Type of data set: ADME, organism-based. The arrangement: dose 10 mg/kg, route oral. A digest of the protocol: as §4

≈ marks a conversion by molar mass, not a printed value.

Sequence of Cytochrome P450 2C19 (P33261 whole entry): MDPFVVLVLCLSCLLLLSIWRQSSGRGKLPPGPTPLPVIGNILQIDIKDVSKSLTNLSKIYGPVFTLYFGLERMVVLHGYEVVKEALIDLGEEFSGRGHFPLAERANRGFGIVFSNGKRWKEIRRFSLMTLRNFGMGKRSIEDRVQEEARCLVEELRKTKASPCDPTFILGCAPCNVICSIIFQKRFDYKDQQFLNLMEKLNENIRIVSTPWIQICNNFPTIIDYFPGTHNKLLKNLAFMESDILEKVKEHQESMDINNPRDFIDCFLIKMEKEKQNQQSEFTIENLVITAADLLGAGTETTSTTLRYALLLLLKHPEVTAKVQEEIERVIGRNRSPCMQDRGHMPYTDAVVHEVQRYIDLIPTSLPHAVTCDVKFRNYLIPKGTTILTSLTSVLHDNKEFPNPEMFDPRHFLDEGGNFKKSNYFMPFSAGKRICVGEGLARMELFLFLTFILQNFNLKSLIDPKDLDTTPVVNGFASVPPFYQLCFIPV

As to `CC(C)S(=O)(=O)NC[C@H]1CC[C@H](NC(=O)CN2CCc3cc(Cl)ccc32)CC1`, the concentration at 1 h in data set [1] was found to be 76 ng/mL; in [7], 151 ng/g; in [11], 1700 ng/mL; in [13], 5.47 µM. For the same molecule, the CLH with Liver microsomes [2] was found to be 3.6 L/min; in the data set on Liver microsomes [6], 49 mL/min. In [3], this molecule registered a solubility of 154 µM (≈ 65.9 µg/mL). The Vd in data set [4] worked out at 1.9 L/kg. Further, the figures for the IC50 on Cytochrome P450 2C8, against Cytochrome P450 2C19 and against Cytochrome P450 1A2 were 8.2 µM, greater than 40 µM and greater than 40 µM, respectively. Besides, the clearance in data set [5] was 23.3 mL/min/kg. Further, in the data set with Rattus norvegicus, the Activity result is “Dose-dependent effect”. Moreover, the minimal effective dose in the data set with Rattus norvegicus (read-out: MED) was less than 0.1 mg/kg. The molecule further gave a concentration in the data set on Plasma of 5.61 µM. Affinity in data set [8] was put at a Ki of 0.0005 µM. For the same molecule, in the data set on MDR [9], the efflux ratio was found to be 26. The molecule also showed a logD in data set [10] of 3. Moreover, the Papp B→A in the data set with MDR [12] is 60.1 ×10⁻⁶ cm/s.

A word on the solubility: it is how much of the substance goes into solution per volume. Low values mean little dissolved substance, high ones much dissolved substance. A word on the IC50: it is the concentration needed to halve the response being measured. Usually Ki stands for a dissociation constant, usually derived from enzyme kinetics or from competition with a known ligand. Usually efflux ratio stands for a quotient of directional permeabilities that is used to spot active efflux. By logD is commonly meant lipophilicity at a set pH, counting ionised and neutral species. Higher therefore signals a more lipophilic compound. One may read the Papp B→A as how fast a substance crosses the layer from the basolateral side.
